# Laboratory results: paper PMC2745822 (The Journal of pharmacology and experimental therapeutics, 2008)
# Where “and” joins values, the source holds several entries; their conditions need not be identical. Identical values can stand only once. Like-named read-outs stand apart in the source and are kept apart here.
# What was measured:
# rat M4 mAChR [1] = biological target: T1, rat M4 mAChR (Rattus norvegicus, UniProt P08485); settings: ref Shirey et al., 2008, cited from earlier work
# T1 sequence (P08485 1-478): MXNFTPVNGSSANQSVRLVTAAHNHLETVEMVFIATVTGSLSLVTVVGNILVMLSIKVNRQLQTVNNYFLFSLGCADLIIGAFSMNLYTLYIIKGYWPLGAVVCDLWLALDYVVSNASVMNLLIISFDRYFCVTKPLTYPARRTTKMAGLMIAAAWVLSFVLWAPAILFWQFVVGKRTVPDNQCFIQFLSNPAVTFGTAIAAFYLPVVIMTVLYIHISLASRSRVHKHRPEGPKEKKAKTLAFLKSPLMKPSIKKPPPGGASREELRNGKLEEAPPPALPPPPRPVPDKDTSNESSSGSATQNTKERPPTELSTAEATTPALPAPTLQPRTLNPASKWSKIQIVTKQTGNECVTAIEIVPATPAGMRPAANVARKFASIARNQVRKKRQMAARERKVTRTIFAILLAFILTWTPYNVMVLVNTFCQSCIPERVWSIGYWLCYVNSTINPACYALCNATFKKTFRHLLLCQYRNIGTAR
# other mAChR subtypes = settings: ref Shirey et al., 2008; cited from earlier work
# [2] = Formulation into homogeneous dosing solution; format: physicochemical; settings: vehicles acceptable for in vivo studies
# In short: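 Test compound was jet-milled to uniform nanoparticles before vehicle formulation. It was then dissolved at 56.6 mg/ml in 10% Tween 80 in double-deionized water, with pH adjusted to about 7.0 using 1 N NaOH. The mixture was sonicated until a uniform homogeneous solution formed, for intraperitoneal dosing.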
# rM4 receptor [3] = biological target: T2, rM4 receptor (Rattus norvegicus, UniProt P08485); settings: ref Shirey et al., 2008; cited from earlier work
# T2 sequence (P08485 1-478): T1 sequence (P08485 1-478)
# [4] = ref Shirey et al., 2008; cited from earlier work
# [5] = ref Bodick et al., 1997; Shekhar et al., 2001, 2008; cited from earlier work
# [6] = tested on: amphetamine-induced hyperlocomotion in rats; settings: ref Stanhope et al., 2001; cited from earlier work
# [7] = tested on: panel of 68 discrete GPCRs, ion channels, transporters, and enzymes; experiment: MDS Pharma LeadProfiling Screen radioligand binding panel; settings: 10 µM; for VU0152099 with the single exception of GABAA receptors
# [8] = biological target: T3, human M4 muscarinic receptor (Homo sapiens, UniProt P08173); settings: in presence of compound
# T3 sequence (P08173 1-479): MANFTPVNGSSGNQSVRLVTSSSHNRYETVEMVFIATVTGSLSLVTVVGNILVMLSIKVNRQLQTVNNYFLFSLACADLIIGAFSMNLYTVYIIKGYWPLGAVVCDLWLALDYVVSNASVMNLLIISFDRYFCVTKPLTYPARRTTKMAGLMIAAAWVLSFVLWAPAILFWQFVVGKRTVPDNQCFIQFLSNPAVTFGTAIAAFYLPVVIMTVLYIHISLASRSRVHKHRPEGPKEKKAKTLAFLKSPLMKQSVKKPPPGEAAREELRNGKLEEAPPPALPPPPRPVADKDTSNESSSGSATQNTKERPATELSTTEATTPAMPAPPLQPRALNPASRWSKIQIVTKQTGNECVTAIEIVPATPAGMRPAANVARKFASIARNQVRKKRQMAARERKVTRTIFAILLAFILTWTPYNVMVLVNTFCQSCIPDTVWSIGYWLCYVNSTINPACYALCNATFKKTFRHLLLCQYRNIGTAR
# [9] = Brain and plasma exposure pharmacokinetic profiling; format: in vivo, rat; settings: male rats, 56.6 mg/kg i.p.; mean ± S.E.M., n = 3
# In short: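 Male Sprague-Dawley rats (225–250 g), fasted overnight. Test compound dissolved at 56.6 mg/ml in 10% Tween 80/water, pH ~7.0 (1 N NaOH), sonicated, and given at 56.6 mg/kg i.p. Brain and trunk plasma taken at 0.5, 1, 2 and 4 h, three rats per time point. Brain homogenized in acetonitrile/methanol and plasma precipitated with acidified acetonitrile, both with internal standard. Analyzed by positive-ESI LC-MS-MS, linear 50 ng/ml–100 µg/ml. AUC0-∞ by trapezoidal method.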
# [10] = tested on: amphetamine-induced hyperlocomotion in rats; experiment: Amphetamine-induced hyperlocomotion; format: in vivo, rat; settings: 56.6 mg/kg i.p., 30-min pretreatment; 1 mg/kg s.c. amphetamine; 60 min
# [11] = tested on: motor performance in rats; experiment: Rotorod test; format: in vivo, rat; settings: 30, 56.6, or 100 mg/kg i.p., 30-min pretreatment
# In short: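 Rats got one 120-s training trial, then two 85-s trials about 10 min apart, on a 7.5-cm rod turning at a constant 20 rpm. They were pretreated i.p. for 30 min with vehicle or test compound (30, 56.6 or 100 mg/kg, salt form, 1.0 ml/kg in 10% Tween 80/water, pH ~7.0). Time on the rod was recorded, capped at 85 s. Analysis was one-way ANOVA with Dunnett's test versus vehicle.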
# rM4 receptor [12] = biological target: T2, rM4 receptor; experiment: [3H]NMS equilibrium radioligand binding, membranes from rM4-expressing CHO cells; settings: 0.1 nM [3H]NMS; concentrations up to 30 µM
# rat M4 mAChR [13] = biological target: T1, rat M4 mAChR; format: cell-based; settings: compound alone
Structure (SMILES),EC50 (rat M4 mAChR [1]; read-out: M4 EC50) [nM],potentiation (-fold shift) of the M4 ACh CRC (rat M4 mAChR [1]) [fold],activation of the other mAChR subtypes (other mAChR subtypes),formulation into homogeneous dosing solution [2],decrease in the ACh Ki (rM4 receptor [3]) [fold],log P [4],clinical efficacy [5],effect on amphetamine-induced hyperlocomotion [6],"displacement of binding, all targets tested [7]",maximal response to ACh [8],Mean AUC (0-∞) brain [9] [ng·h/g],Mean AUC(0-∞) plasma [9] [ng·h/mL],t1/2 brain [9] [h],t1/2 plasma [9] [h],effect on amphetamine-induced hyperlocomotion [10],effect on performance in the rotorod test [11],displacement of [3H]NMS (rM4 receptor [12]),response in the absence of an ACh EC20 (agonist activity) (rat M4 mAChR [13])
"Cc1cc(C)c2c(N)c(C(=O)NCc3ccc(Cl)cc3)sc2n1 [VU10010, 3-amino-N-(4-chlorobenzyl)-4,6-dimethylthieno[2,3-b]pyridine-2-carboxamide]",~400,47,causes no activation of the other mAChR subtypes,unable to formulate VU10010 into a homogeneous solution in any acceptable vehicle,14,~ 4.5 and 4.5,,,,,,,,,,,,
"CCCCCCOc1nsnc1C1=CCCN(C)C1 [xanomeline, 3-[3-hexyloxy-1,2,5-thiadiazo-4-yl]-1,2,5,6-tetrahydro-1-methylpyridine]",,,,,,,demonstrated efficacy as both a cognition-enhancing agent and an antipsychotic agent,reversal of amphetamine-induced hyperlocomotion in rats,,,,,,,,,,
"COc1ccc(CNC(=O)c2sc3nc(C)cc(C)c3c2N)cc1 [VU0152100, 3-amino-N-(4-methoxybenzyl)-4,6-dimethylthieno[2,3-b]pyridine carboxamide]",,,,afforded homogeneous dosing solutions in multiple vehicles acceptable for in vivo studies,,,,,less than 50%,approximately 130%,5726.35 ± 694.68,6570.35 ± 235.87,1.12 ± 0.01,1.62 ± 0.69,produced robust decreases in amphetamine-induced hyperlocomotion,had no effect on performance in the rotorod test,neither M4 PAM displaced,neither VU0152099 nor VU0152100 elicited a response
